Rows were chosen to be rich in hits. Some 3.9% of all compounds tested hit in one or more screens of this group.
Gli-Sufu block = antagonists of Gli-Sufu signaling | inhibition, % at 5 µM | 340,000 compounds, 0.74% hits | Sufu-KO-LIGHT fibroblasts, Gli luciferase reporter luminescence;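 active = inhibition above about 55%, limit read from the data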
Jurkat NFkB inh = inhibitors of the PMA/ionomycin-induced NF-kB reporter in Jurkat cells; PMA/ionomycin-induced NF-kB luciferase reporter, luminescence; inhibition, % at 4 µM; 330,000 compounds, 0.53% hits; AID 435003; in the data active = inhibition above about 50%
CHOP inhibitor = blocks CHOP induction under ER stress; CHO-K1 CHOP-promoter luciferase, tunicamycin-induced, 15-18 h; inhibition, % at 10 µM; 220,000 compounds, 3.8% hits;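 active = compounds that reduced the stress-induced luciferase reporter signal by more than about 70% of percent inhibition, limit read from the data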
CHOP UPR activ = activators of apoptotic arm of unfolded protein response (CHOP); AID 449763; CHO-CHOP luciferase reporter, UPR activation, luminescence; percent of tunicamycin response over DMSO baseline; 330,000 compounds, 0.34% hits; activation, % at 10 µM;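 active = at 10 µM dose, activation of 40% or more, normalized to positive control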
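System: CHO CHOP reporter cells. Amount: 500 cells per well. Buffer or medium: F12 medium, 10% FBS. Compound dosing: one dose, 10 µM in 0.5% DMSO. Incubation: 6 h compound exposure at 37 °C after overnight seeding. Technique: Steady-Glo luciferase luminescence. Benchmarks: tunicamycin and DMSO controls.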
697 NFkB inh = inhibitors of the PMA/ionomycin-induced NF-kB reporter in 697 B cells | 697 B-cell NF-kB luciferase reporter, 16 h | inhibition, % at 4 µM | 330,000 compounds, 0.33% hits; in the data active = inhibition above about 35%
XBP1 UPR activ = adaptive UPR (XBP1) activation | CHO-XBP1 luciferase reporter, IRE1-XBP1 UPR activation, luminescence; percent of tunicamycin response, DMSO as zero | activation, % at 20 µM | 330,000 compounds, 0.33% hits | AID 463104;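 active = versus positive control, 20 µM dose yields 30% or more activation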
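Material: CHO-XBP1 cells stably carrying IRE1-XBP1-driven luciferase reporter / Amount: 1000 cells per well / Compound: 20 µM, 1% DMSO / Times: 6 h treatment, 37 °C / Detection: luciferase luminescence / Measure: % activation of reporter signal versus tunicamycin and DMSO controls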
CHOP inh conf = confirmation of CHOP induction inhibitors; CHO-CHOP promoter luciferase reporter, tunicamycin-induced, luminescence; 2,100 compounds, 45% hits; shares compounds with CHOP inhibitor; inhibition, % at 10 µM;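 active = mean of three repeat readings of reporter signal inhibition above a set limit, cut at about 70% in these data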
Jurkat NFkB conf = lowers PMA/ionomycin-induced NF-kB signal in Jurkat cells; shares compounds with Jurkat NFkB inh; Jurkat NF-kB luciferase, 16 h; inhibition, % at 4 µM; 2,700 compounds, 27% hits;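 active = inhibition reaching about 45% at 4 µM in either replicate, limit read from the data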
697 NFkB conf = lowers PMA/ionomycin-induced NF-kB signal in 697 B cells; 2,000 compounds, 35% hits; AID 449746; inhibition, % at 4 µM; 697 B-cell NF-kB luciferase, 16 h; shares compounds with 697 NFkB inh; in the data active = inhibition mostly above about 28%, no sharp cut-off; inactive = mostly below about 22%
Of the large screens only hits and unclear results are named; the others gave an inactive call (follow-up assays come after a bar, where shown).

COc1ccc(C(=O)Nc2ccccc2-c2nnn(CC(N)=O)n2)cc1	none (no result: Jurkat NFkB inh, CHOP inhibitor, CHOP UPR activ, 697 NFkB inh, XBP1 UPR activ)
Cc1ccc(/C=C2\SC(=S)N(CCCC(=O)Nc3ccccn3)C2=O)cc1	CHOP inhibitor 111.1, 697 NFkB inh 80.8 | CHOP inh conf 113.5 | 697 NFkB conf 95.8
O=C1CCCc2nc(N3CCc4ccccc43)ncc21	none | Jurkat NFkB conf inactive
CCn1c(COc2c(C)cccc2C)nnc1SCC(=O)N1CCN(c2ccccc2)CC1	none
CCNC(=O)O/N=C(\C)c1sc(-c2ccc(Cl)cc2)nc1C	none | Jurkat NFkB conf inactive
COc1cccc(Nc2nn3c(=O)c4ccccc4nc3s2)c1	none (no result: CHOP inhibitor)
C=C1C(=O)O[C@@H]2C[C@@H](C)[C@@H]3C=CC(=O)[C@@]3(C)[C@@H](OC(C)=O)[C@H]12	Gli-Sufu block 95.8, Jurkat NFkB inh 95.7, CHOP inhibitor 107.4, 697 NFkB inh 100.4 | CHOP inh conf 120.3 | Jurkat NFkB conf 98.3 | 697 NFkB conf 100.2
CC(C)(C)c1ccc(C(=O)Nc2ccc(CC(=O)O)cc2)o1	Jurkat NFkB inh 59.6, CHOP inhibitor 97.7, 697 NFkB inh 84.2 | CHOP inh conf 92.1 | Jurkat NFkB conf 72.9 | 697 NFkB conf 85.8
Fc1ccccc1CNCc1ccc2c(c1)OCO2	none (no result: CHOP inhibitor)
COc1ccc(OCc2cccc(C(=O)O)c2)cc1	Jurkat NFkB inh 87.6, CHOP inhibitor 105.0, 697 NFkB inh 80.4 | CHOP inh conf 126.0 | Jurkat NFkB conf 88.0 | 697 NFkB conf 70.8
Cc1ccc(NC(=O)/C(Cl)=C\c2ccccc2)cc1	none (no result: CHOP inhibitor) | Jurkat NFkB conf inactive
Cc1ccc(-c2nc(S(=O)(=O)c3ccccc3)c(SCC(=O)NCC3CCCO3)o2)cc1 (configuration not stated)	none (no result: CHOP inhibitor)
CCOc1ccc(-c2cc(CCCC(=O)NCc3ccc(C)cc3)no2)cc1	CHOP inhibitor 96.3, 697 NFkB inh 48.3 | CHOP inh conf 78.0 | 697 NFkB conf 36.8
O=C(CN(c1ccc(Cl)cc1)S(=O)(=O)c1ccccc1)N/N=C/c1ccco1	none
C=C1C(=O)C=C2CN(C(=O)c3ccccc3)[C@@](Cc3ccc(F)cc3)(C(=O)OC)[C@@H]12	Gli-Sufu block 62.4, Jurkat NFkB inh 82.8, CHOP inhibitor 109.2 | CHOP inh conf 128.3 | Jurkat NFkB conf 75.6 | 697 NFkB conf inactive
O=c1nc(Nc2ccc(OCc3ccccc3)cc2)sc2ncccc12	CHOP inhibitor 101.7 | CHOP inh conf inactive | 697 NFkB conf inactive
CC1=CC(C)(C)Nc2ccc(OC(=O)c3ccco3)cc21	697 NFkB inh 78.6 (no result: CHOP inhibitor) | CHOP inh conf inactive | 697 NFkB conf 38.2
Cc1nn(C(C)(C)C)c(C)c1/C=N/OC(=O)Nc1ccc(Cl)cc1	Gli-Sufu block 91.8, Jurkat NFkB inh 74.9, CHOP inhibitor 99.4, 697 NFkB inh 52.1 | CHOP inh conf 116.9 | Jurkat NFkB conf 95.1 | 697 NFkB conf 62.9
COc1ccc(-n2ncc(N(C)n3cccc3)c(Cl)c2=O)cc1	none
CC(C)(C)c1ccc(-c2noc(CCC(N)=O)n2)cc1	Gli-Sufu block 75.8, CHOP inhibitor 100.5, 697 NFkB inh 93.0 | CHOP inh conf 113.0 | 697 NFkB conf 93.9
Cc1ccc2nc(-c3ccc(NC(=O)CSc4ccccc4)cc3)[nH]c2c1	CHOP inhibitor 103.1 | CHOP inh conf inactive | Jurkat NFkB conf inactive
COc1cc(/C=C/c2nc(N)nc(-c3ccccc3O)n2)cc(OC)c1OC	CHOP inhibitor 96.2, 697 NFkB inh 36.0 | CHOP inh conf 76.5 | 697 NFkB conf inactive
CC(C)CCn1c(=O)[nH]c2ccccc21	none
Cc1ccc(/C=C2\SC(=S)N(CCCC(=O)Nc3ccc(O)cc3)C2=O)cc1	CHOP inhibitor 99.7, 697 NFkB inh 92.2 | CHOP inh conf 113.6 | 697 NFkB conf 90.1
O=C(OCC(F)(F)F)c1cccc(COc2ccc3ccccc3c2)c1	Jurkat NFkB inh 76.9, CHOP inhibitor 97.1, 697 NFkB inh 57.8 | CHOP inh conf 115.5 | Jurkat NFkB conf inactive | 697 NFkB conf 33.4
Cc1nc(N2CCN(c3ccccc3O)CC2)c2c(-c3ccccc3)csc2n1	none (no result: CHOP inhibitor)
CS(=O)(=O)Nc1ccc(C(=O)Nc2ccc3ccccc3c2)cc1	none (no result: CHOP inhibitor) | Jurkat NFkB conf inactive | 697 NFkB conf inactive
Cc1cc(C(=O)N/N=C/c2cc(Br)c(Br)o2)n[nH]1	none (no result: CHOP inhibitor)
CCCNC(=O)c1nnsc1S(=O)c1ccc(Cl)cc1 (configuration not stated)	Jurkat NFkB inh 58.7, CHOP inhibitor 107.2 | CHOP inh conf 140.8 | Jurkat NFkB conf inactive
CCn1c(C)nc2cc(-c3nc4n(n3)Cc3ccccc3-4)ccc21	Gli-Sufu block 87.5, Jurkat NFkB inh 90.6, 697 NFkB inh 69.9 (no result: CHOP inhibitor) | CHOP inh conf 138.5 | Jurkat NFkB conf 90.7 | 697 NFkB conf 73.6
O=S1(=O)C=C(Sc2nc3cc(Cl)ccc3o2)c2ccccc21	Jurkat NFkB inh 96.6 (no result: CHOP inhibitor) | CHOP inh conf 138.3 | Jurkat NFkB conf 90.4
Cc1onc(-c2c(F)cccc2Cl)c1C(=O)N(C)CCc1ccccn1	none (no result: CHOP inhibitor)
COc1ccc(N(CC(=O)Nc2ccccc2C(=O)N2CCCC2)S(C)(=O)=O)cc1	none (no result: CHOP inhibitor)
CCCCCCCCCCCCCCCC[n+]1cccc2ccccc21	Gli-Sufu block 88.7, Jurkat NFkB inh 87.5, CHOP inhibitor 106.2, 697 NFkB inh 62.3 | CHOP inh conf 119.6 | Jurkat NFkB conf 87.8 | 697 NFkB conf 23.1
Cc1ccc(C(=O)Nc2cnc3ccccc3c2)cc1	Jurkat NFkB inh 59.2, CHOP inhibitor 98.4 | CHOP inh conf 117.2 | Jurkat NFkB conf 73.3 | 697 NFkB conf inactive
O=C(O)c1cccc(COc2ccc(CO)cc2Cl)c1	Jurkat NFkB inh 94.3, CHOP inhibitor 97.4, 697 NFkB inh 75.4 | CHOP inh conf 120.8 | Jurkat NFkB conf 88.8 | 697 NFkB conf 59.4
COc1ccc(C(=O)Nc2ccc3ccccc3c2)cc1	none (no result: CHOP inhibitor) | Jurkat NFkB conf inactive | 697 NFkB conf inactive
Cc1ccc(NC(=O)C(=O)c2c[nH]c3ccccc23)cc1	none (no result: CHOP inhibitor) | Jurkat NFkB conf inactive | 697 NFkB conf inactive
Cc1cc(NC(=O)CSc2nnc3ccc(-c4ccc(F)cc4)nn23)no1	none (no result: CHOP inhibitor)
O=C(CN1C(=O)c2ccccc2S1(=O)=O)c1ccc2c(c1)OCCCO2	Gli-Sufu block 95.9, Jurkat NFkB inh 95.7, CHOP inhibitor 104.1, 697 NFkB inh 94.5 | CHOP inh conf 120.9 | Jurkat NFkB conf 93.7 | 697 NFkB conf 88.6

Compound activity: PubChem, several laboratories
